Consider 1 substance from PMC7497807 (Blood cancer discovery, 2020).

This assay deals with T1, MBP-ENL (Homo sapiens, UniProt Q03111).
T1 sequence (Q03111 1-559): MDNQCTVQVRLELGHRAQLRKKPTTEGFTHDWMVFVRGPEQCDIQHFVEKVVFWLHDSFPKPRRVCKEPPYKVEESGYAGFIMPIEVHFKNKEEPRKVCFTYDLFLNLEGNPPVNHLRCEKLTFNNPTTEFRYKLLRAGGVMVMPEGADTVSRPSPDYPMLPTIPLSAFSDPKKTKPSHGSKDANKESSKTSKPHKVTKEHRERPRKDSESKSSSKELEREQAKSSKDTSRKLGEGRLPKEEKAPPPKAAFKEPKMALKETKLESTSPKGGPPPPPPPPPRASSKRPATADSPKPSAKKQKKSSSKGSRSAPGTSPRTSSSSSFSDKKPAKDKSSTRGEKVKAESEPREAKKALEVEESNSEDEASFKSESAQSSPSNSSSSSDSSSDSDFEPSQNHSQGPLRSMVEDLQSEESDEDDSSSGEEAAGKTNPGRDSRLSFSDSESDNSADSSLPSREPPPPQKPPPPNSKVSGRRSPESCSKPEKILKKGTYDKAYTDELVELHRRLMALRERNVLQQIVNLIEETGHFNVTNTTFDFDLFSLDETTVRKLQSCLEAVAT
Briefly: FA binding of fluorescein-labeled peptides to MBP-ENL. Conditions: fluorescence anisotropy, fluorescein-labeled peptide, MBP-ENL versus MBP-AF9. Put shortly: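 Fluorescence anisotropy titrations of fluoresceinated peptides spanning the AF9-binding motif of each binding partner, run with MBP-ENL and, in parallel, MBP-AF9. A KD was obtained for each protein–peptide pair, and the fold change was taken as AF9 KD/ENL KD. Each measurement was run in three replicates, with error given as SEM.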
(Fluorescence polarisation rises when a labelled molecule tumbles more slowly, as on binding a larger partner.)

No end group written: not given here.

Turning to “FITC-CBX8: fluorescein-labeled CBX8 peptide (AQGGRPSLIARIPVARILGDPEEE; also: fluorescein-labeled, attachment not given here)”, the “affinity for ENL compared with affinity for AF9 (in words)” value is listed as “substantial enhancement in binding”.
